Test results from publication PMC12363949 (bioRxiv, 2025).

Columns and labels:
Pf20S β2 subunit = test: Gel-based competition with activity-based probe Me4BodipyFL-Ahx3Leu3VS, β2 band; format: biochemical, Plasmodium falciparum; settings: preincubation of recombinant Pf20S with inhibitor before probe; denaturing gel
In short: (§1)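 Baculovirus-expressed Pf20S from Sf9 cells, purified by Streptactin affinity and size exclusion, preincubated with test compound. Then 2 μM Me4BodipyFL-Ahx3Leu3VS added, 16 h at room temperature. Samples heated 5 min at 99°C in LDS buffer with 250 μM DTT, run on 12% Bis-Tris gel in MOPS SDS buffer at 120 V. Imaged at 470 nm excitation / 530 nm emission; bands quantified densitometrically.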

Pf20S β5 subunit = test: Gel-based competition with activity-based probe Me4BodipyFL-Ahx3Leu3VS, β5 band; format: biochemical, Plasmodium falciparum; settings: preincubation of recombinant Pf20S with inhibitor before probe; denaturing gel
In short: as §1

c20S β2 = c20S β2 (Homo sapiens, UniProt P49720+Q99436); test: Human c20S β2 inhibition assay, fluorogenic substrate Z-VLR-amc; format: biochemical
Pf20S β1 = Pf20S β1 (Plasmodium falciparum, UniProt Q8I0U7+Q8I6T3); test: Pf20S β1 subunit activity/inhibition assay, fluorogenic substrate Ac-nPnD-amc; format: biochemical
Sequence of Pf20S β1 (Q8I0U7 31-282): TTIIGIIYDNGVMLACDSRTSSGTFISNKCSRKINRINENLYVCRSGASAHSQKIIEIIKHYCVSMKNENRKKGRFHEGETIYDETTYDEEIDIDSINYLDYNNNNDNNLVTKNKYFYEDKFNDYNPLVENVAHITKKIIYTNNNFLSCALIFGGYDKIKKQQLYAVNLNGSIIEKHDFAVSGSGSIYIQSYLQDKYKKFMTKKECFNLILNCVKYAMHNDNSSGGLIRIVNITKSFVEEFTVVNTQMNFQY
Sequence of Pf20S β1 (Q8I6T3 42-270): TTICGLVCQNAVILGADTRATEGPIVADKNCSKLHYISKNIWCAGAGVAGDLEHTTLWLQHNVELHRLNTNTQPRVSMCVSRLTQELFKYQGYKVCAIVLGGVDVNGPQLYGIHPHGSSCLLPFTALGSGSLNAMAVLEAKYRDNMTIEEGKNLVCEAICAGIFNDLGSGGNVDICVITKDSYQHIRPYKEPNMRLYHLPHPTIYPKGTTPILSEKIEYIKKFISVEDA
Sequence of Pf20S β1 (Q06323 whole entry partner): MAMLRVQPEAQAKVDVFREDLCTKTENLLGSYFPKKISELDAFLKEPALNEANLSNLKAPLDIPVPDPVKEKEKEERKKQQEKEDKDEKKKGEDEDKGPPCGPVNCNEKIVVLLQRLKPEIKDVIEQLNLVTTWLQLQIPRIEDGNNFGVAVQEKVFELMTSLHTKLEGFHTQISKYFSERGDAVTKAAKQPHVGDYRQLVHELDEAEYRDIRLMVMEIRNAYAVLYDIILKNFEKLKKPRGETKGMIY

Pf20S β2 = Pf20S β2 (Plasmodium falciparum, UniProt Q8I261+Q8I6T3); test: Pf20S β2 subunit activity/inhibition assay, fluorogenic substrate Z-VLR-amc; format: biochemical
Sequence of Pf20S β2 (Q8I6T3 42-270): as the sequence (Q8I6T3 42-270) above
Sequence of Pf20S β2 (Q8I261 1-218): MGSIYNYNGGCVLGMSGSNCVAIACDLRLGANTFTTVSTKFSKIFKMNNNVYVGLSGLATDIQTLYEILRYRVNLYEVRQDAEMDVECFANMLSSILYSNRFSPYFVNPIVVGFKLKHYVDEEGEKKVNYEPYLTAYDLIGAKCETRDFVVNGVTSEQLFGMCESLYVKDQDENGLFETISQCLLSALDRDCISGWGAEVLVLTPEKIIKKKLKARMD
Sequence of Pf20S β2 (Q06323 whole entry partner): as the sequence (Q06323 whole entry partner) above

Pf20S β5 = Pf20S β5 (Plasmodium falciparum, UniProt A0A5K1K7U1+Q8IJT1); test: Pf20S β5 subunit activity/inhibition assay, fluorogenic substrate Ac-FNKL-amc; format: biochemical; settings: 200 nM PA28α
Sequence of Pf20S β5 (Q8IJT1 61-271): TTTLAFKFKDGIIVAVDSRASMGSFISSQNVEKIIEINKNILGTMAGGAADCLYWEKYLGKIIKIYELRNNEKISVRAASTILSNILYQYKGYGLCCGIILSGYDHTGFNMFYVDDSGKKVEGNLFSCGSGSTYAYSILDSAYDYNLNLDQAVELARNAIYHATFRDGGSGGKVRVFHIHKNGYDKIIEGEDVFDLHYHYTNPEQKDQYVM
Sequence of Pf20S β5 (A0A5K1K7U1 29-240): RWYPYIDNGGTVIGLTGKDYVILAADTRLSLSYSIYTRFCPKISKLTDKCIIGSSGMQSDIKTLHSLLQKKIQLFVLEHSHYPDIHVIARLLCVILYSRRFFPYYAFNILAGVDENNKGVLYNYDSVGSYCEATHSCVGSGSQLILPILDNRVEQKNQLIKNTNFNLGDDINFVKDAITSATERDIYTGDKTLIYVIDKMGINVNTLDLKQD
Sequence of Pf20S β5 (Q06323 whole entry partner): as the sequence (Q06323 whole entry partner) above

[1] = biological target: incorrectly assembled half-Pf20S (immature half proteasome with Ump1) (Plasmodium falciparum) (UniProt Q8I6T3); test: cryo-EM structure

In the case of `C[C@@]12OC(=O)[C@]1([C@@H](O)[C@@H]1C=CCCC1)NC(=O)[C@@H]2CCCl` [Marizomib], the “effect on probe labeling of β2 (upper, 25 kDa) band” value (Pf20S β2 subunit) is reported as “eliminated the labeling of both bands”, the “effect on probe labeling of β5 (lower, 23 kDa) band” value (Pf20S β5 subunit) is reported as “eliminated the labeling of both bands” and the IC50 (c20S β2) is reported as roughly 300 nM. The “inhibition of Pf20S-mediated cleavage of Ac-nPnD-amc (β1 activity)” value (Pf20S β1; time-course, Fig. 3b) was “inhibited”.

For “Ac-Phe-Arg-Ser-Arg-epoxyketone [FRSR-ek]”, the “inhibition of Pf20S activity with Z-VLR-amc (β2 substrate)” value (Pf20S β2; Fig. S4) was “effectively inhibited”.

With “PA28α: human proteasome activator subunit 1 alpha, produced recombinantly in E. coli” the “increase of Pf20S β1 subunit activity” value (Pf20S β1; 200 nM PA28α, Ac-nPnD-amc) was 4 fold, the “increase of Pf20S β5 subunit activity” value (Pf20S β5) was 8 fold and the “increase of Pf20S β2 subunit activity” value (Pf20S β2; 200 nM PA28α, Z-VLR-amc) was 2 fold.

“incorrectly assembled half-Pf20S (immature half proteasome with Ump1) (from UniProt Q8I6T3 1-270; Q8IJT1 1-271; Q7K6A9 1-265) (complex)” showed a stoichiometry N [1] of 2.
